Reference: ChEMBL document CHEMBL5030534, “Discovery of Novel Anti-Breast-Cancer Inhibitors by Synergistically Antagonizing Microtubule Polymerization and Aryl Hydrocarbon Receptor Expression” (J Med Chem, 2021)
Active and inactive are the calls of the source. The calls are words filed in the database; no cut-off is given here.

Tests used:
MCF7 [1] = test: Induction of mitochondrial membrane potential loss in human MCF7 cells at 2 nM measured after 24 hrs by JC-1 staining based flow cytometry analysis (reference value: 3.01%); type: functional
[2] = Antiproliferative activity against human MCF7/ADR cells assessed as reduction in cell viability incubated for 48 hrs by MTT assay; type: functional, cell-based; conditions: MCF7, 48 h
Procedure, shortened: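 Cells seeded at 5 × 10³ per well, incubated overnight, then exposed to a range of compound concentrations for 48 h. MTT added for 4 h, medium replaced with DMSO, absorbance read at 570 nm. Three independent runs.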

Cytochrome P450 1A1 = target: T1, Cytochrome P450 1A1 (Homo sapiens, UniProt P04798); test: Inhibition of CYP1A1 signalling in human MCF7 cells assessed as reduction in CYP1A1 level incubated for 24 hrs by Western blot analysis; type: ADME, cell-based; conditions: mcf7, 24 h, at 1 to 4 nM, dose 1-4 nM
T1 sequence (P04798 whole entry): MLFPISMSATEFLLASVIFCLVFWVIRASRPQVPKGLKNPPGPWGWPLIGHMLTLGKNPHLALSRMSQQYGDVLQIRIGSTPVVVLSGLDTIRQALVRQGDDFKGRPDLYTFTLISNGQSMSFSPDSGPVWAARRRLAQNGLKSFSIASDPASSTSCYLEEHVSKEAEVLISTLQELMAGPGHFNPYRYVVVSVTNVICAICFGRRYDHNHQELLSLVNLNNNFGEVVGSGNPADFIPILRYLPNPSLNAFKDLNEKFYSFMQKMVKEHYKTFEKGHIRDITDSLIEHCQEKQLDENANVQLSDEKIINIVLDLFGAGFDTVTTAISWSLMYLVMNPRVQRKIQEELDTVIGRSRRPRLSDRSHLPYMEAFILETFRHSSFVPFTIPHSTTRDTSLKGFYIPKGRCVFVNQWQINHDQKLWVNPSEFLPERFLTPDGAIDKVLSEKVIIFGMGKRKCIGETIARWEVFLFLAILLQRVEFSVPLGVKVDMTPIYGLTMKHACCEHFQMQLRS
Procedure, shortened: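 MCF-7 cells seeded 4 × 10⁵ per well, grown 24 h, then exposed to DMSO or 1, 2, 4 nM for 24 h; BAY 2416964 served as AhR antagonist reference. Lysates adjusted to 3 mg/mL protein by BCA, resolved on 4−20% SDS-PAGE, immunoblotted; AhR and CYP1A1 bands normalized to GAPDH. Three independent runs.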

MCF-10A = test: Antiproliferative activity against human MCF-10A cells assessed as reduction in cell viability incubated for 48 hrs by MTT assay; type: cell-based
Procedure, shortened: (§1)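 Cells seeded at 5 × 10³ per well, incubated overnight, then exposed to a range of compound concentrations for 48 h. MTT added for 4 h, medium replaced with DMSO, absorbance read at 570 nm. MCF-7, L-O2 grown in DMEM; MCF-10A, MCF-7/ADR in RPMI 1640. Three independent runs.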

MCF7 [3] = test: Induction of apoptosis in human MCF7 cells assessed as necrotic cells at 0.5 nM measured after 24 hrs by Annexin V-FITC and PI staining based flow cytometry assay (reference value: 0.28%); type: functional
MCF7 [4] = test: Antiproliferative activity against human MCF7 cells assessed as reduction in cell viability incubated for 48 hrs by MTT assay; type: functional, cell-based; conditions: MCF7, 48 h; procedure, shortened: as §1
MCF7 [5] = test: Antitumor activity against human MCF7 cells xenografted in BALB/c nude mouse assessed as reduction in tumor microvessel density at 1 mg/kg, iv administered every 2 days and measured after 21 days by immunohistochemistry analysis; type: functional, organism-based; conditions: time 21.0 day
Procedure, shortened: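 Same subcutaneous MCF-7 nude-mouse xenografts dosed iv every 2 days for 21 days. Tumors then fixed, paraffin-embedded and sectioned. Apoptotic cells detected by TUNEL fluorescent staining with DNA counterstain; microvessel density measured by anti-CD31 immunohistochemistry.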

MCF7 [6] = test: Induction of apoptosis in human MCF7 cells assessed as viable cells at 2 nM measured after 24 hrs by Annexin V-FITC and PI staining based flow cytometry assay (reference value: 96.8%); type: functional; conditions: read-out: Activity
[7] = Toxicity in BALB/c nude mouse xenografted with human MCF7 cells assessed as effect on lung at 0.5 to 1 mg/kg, iv administered every 2 days for 21 days by H and E staining based assay; type: organism-based; conditions: in vivo, 504 h, dose 0.5-1 mg/kg, time 21 day
Procedure, shortened: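 Nude mice given 6 × 10⁶ MCF-7 cells subcutaneously on right flank; after 7 days randomized, eight per group. iv dosing every 2 days at 0.5 or 1 mg/kg; vehicle 10% DMSO/5% Tween 80/85% saline; paclitaxel 10 mg/kg and CA-4 20 mg/kg references. Body weight every 2 days; killed after 21 days; organs fixed, paraffin-sectioned, H&E stained.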

MCF7 [8] = test: Induction of apoptosis in human MCF7 cells assessed as decrease in of Bcl-2 protein expression at 1 to 4 nM; type: functional, cell-based; conditions: dose 1-4 nM
Procedure, shortened: (§2)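 MCF-7 seeded 4 × 10⁵ per well for 24 h, then DMSO or compound at 1, 2, 4 nM for 24 h. Lysates protein-normalized to 3 mg/mL by BCA, resolved on 4–20% SDS-PAGE and immunoblotted. Bands quantified relative to β-actin (cell-cycle proteins) or GAPDH (apoptosis proteins); n = 3.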

MCF7 [9] = test: Induction of ROS generation in human MCF7 cells measured after 24 hrs by DCFH-DA staining based flow cytometric analysis; type: functional, cell-based; conditions: dose 0.5-2 nM
Procedure, shortened: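 MCF-7 seeded 4 × 10⁵ per well for 24 h, then DMSO or 0.5, 1, 2 nM for 24 h. Loaded with DCFH-DA for 30 min in the dark, resuspended in serum-free medium, DCF fluorescence measured by flow cytometry. For scavenger condition, 2.5 mM N-acetyl-L-cysteine pretreatment, then 2 nM for 24 h. Three runs.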

MCF7 [10] = test: Induction of apoptosis in human MCF7 cells assessed as increase in cleaved Caspase-9 protein expression at 1 to 4 nM; type: functional, cell-based; conditions: dose 1-4 nM; procedure, shortened: as §2
MCF7 [11] = test: Induction of apoptosis in human MCF7 cells assessed as late apoptotic cells at 2 nM measured after 24 hrs in presence of DMBA by Annexin V-FITC and PI staining based flow cytometry assay (reference value: 1.5%); type: functional
MCF7 [12] = test: Induction of apoptosis in human MCF7 cells assessed as increase in Bad protein expression at 1 to 4 nM; type: functional, cell-based; conditions: dose 1-4 nM; procedure, shortened: as §2
[13] = target: Tubulin beta (Homo sapiens) (UniProt P68371+Q9H4B7+Q13509+P04350+Q3ZCM7+P07437+Q13885+Q9BVA1+Q9BUF5+A6NNZ2); test: Inhibition of beta-tubulin polymerization in human MCF7 cells assessed as inhibition of EBI-beta-tubulin adduct formation at 1 to 4 nM measured after 2 hrs by Western blot-based EBI competition assay; type: cell-based; conditions: dose 1-4 nM
MCF7 [14] = test: Cell cycle arrest in human MCF7 cells assessed as accumulation of cells at G2/M phase at 0.5 to 2 nM measured after 24 hrs by propidium iodide staining based flow cytometric analysis relative to control; type: functional; conditions: dose 0.5-2 nM
Procedure, shortened: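 MCF-7 seeded 4 × 10⁵ per well for 24 h, treated with DMSO or 0.5, 1, 2 nM. Fixed in 75% ethanol at −20 °C for 12 h, stained with PI by cell-cycle kit, analysed by flow cytometry. Three runs.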

MCF7 [15] = test: Induction of apoptosis in human MCF7 cells assessed as viable cells at 2 nM measured after 24 hrs by Annexin V-FITC and PI staining based flow cytometry assay (reference value: 96.5%); type: functional; conditions: read-out: Activity

Cc1nc(N(C)c2ccc3c(c2)cc(C)n3C)c2ccccc2n1
Activity (MCF7 [1]): 24.7% | IC50 [2]: 0.9 nM | inhibition (INH) (Cytochrome P450 1A1): Dose-Dependent Effect | IC50 (MCF-10A): 9.3 nM | Activity (MCF7 [3]): 0.52% | IC50 (MCF7 [4]): 0.9 nM | Activity (MCF7 [5]): Active | viability at 0.002 µM (MCF7 [6]): 38.3% | Activity [7]: Non-Toxic | Activity (MCF7 [8]): Active | Activity (MCF7 [9]): Dose-Dependent Effect | Activity (MCF7 [10]): Active | Activity (MCF7 [11]): 22% | Activity (MCF7 [12]): Active | inhibition [13]: Active | Activity (MCF7 [14]): 46.87% | viability at 0.002 µM (MCF7 [15]): 40.1%
